Laboratory results taken from ChEMBL document CHEMBL2146441, “2,6-Disubstituted imidazo[2,1-b][1,3,4]thiadiazoles: search for anticancer agents” (2012).

Key:
Assay type in all cases: functional
NCI-H322M = assay: Cytotoxicity against human NCI-H322M cells assessed as cell growth at 10^-4 M after 48 hrs by SRB assay; conditions: read-out: Activity
EKVX [1] = assay: Growth inhibition of human EKVX cells after 48 hrs by SRB assay
Outline: (§1)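 Adherent NCI-60 lines grown in RPMI 1640 with 5% FBS, seeded at 5000–40,000 cells/well, and preincubated 24 h at 37 °C, 5% CO2. Compound, stocked in DMSO, given either once at 10^-5 M or at five 10-fold dilutions for 48 h. Cells fixed with cold TCA (final 10%), stained with 0.4% SRB, and read at 515 nm. GI50 taken as 50% reduction in net protein increase versus time-zero and control plates.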

PC-3 [2] = assay: Cytotoxicity against human PC3 cells assessed as cell growth at 10^-7 M after 48 hrs by SRB assay; conditions: PC-3, 48 h, read-out: Activity
DU-145 = assay: Cytotoxicity against human DU145 cells assessed as cell growth at 10^-6 M after 48 hrs by SRB assay; conditions: DU-145, 48 h, read-out: Activity
Outline: (§2)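 NCI-60 screen: lines kept in RPMI 1640 with 5% FBS, seeded at 5000–40,000 cells/well by doubling time, preincubated 24 h at 37 °C in 5% CO2. Time-zero plates TCA-fixed at drug addition. DMSO stocks diluted in medium, 48 h exposure. Fixation in cold TCA (final 10% adherent, 16% suspension), 0.4% SRB stain, solubilised in 10 mM Tris base, A515. Percent growth computed against control and time-zero.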

EKVX [3] = assay: Cytotoxicity against human EKVX cells assessed as cell growth at 10^-4 M after 48 hrs by SRB assay; conditions: read-out: Activity; outline: as §2
MDA-MB-231 = assay: Cytotoxicity against human MDA-MB-231 cells assessed as cell growth at 10^-8 M after 48 hrs by SRB assay; conditions: MDA-MB-231, 48 h, read-out: Activity
SF-295 = assay: Growth inhibition of human SF295 cells after 48 hrs by SRB assay; conditions: SF-295, 48 h; for CC50: read-out: LC50 (the source's name); outline: as §1
HT-29 [4] = assay: Cytotoxicity against human HT-29 cells assessed as cell growth at 10^-4 M after 48 hrs by SRB assay; conditions: HT-29, 48 h, read-out: Activity
Outline: (§3)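 NCI-60 five-dose screen. Cells were grown in RPMI 1640 with 5% FBS and seeded at 5000–40,000 cells/well according to doubling time. They were pre-incubated 24 h at 37 °C in 5% CO₂, and time-zero (Tz) plates were TCA-fixed at drug addition. Five 10-fold dilutions of DMSO stock were applied for 48 h. Read-out was SRB staining, 515 nm absorbance, with percent growth calculated versus Tz and untreated control.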

MDA-MB-468 [5] = assay: Cytotoxicity against human MDA-MB-468 cells assessed as cell growth at 10^-5 M after 48 hrs by SRB assay; conditions: MDA-MB-468, 48 h, read-out: Activity
HCT-116 = assay: Cytotoxicity against human HCT116 cells assessed as cell growth at 10^-6 M after 48 hrs by SRB assay; conditions: HCT-116, 48 h, read-out: Activity; outline: as §3
SN12C = assay: Cytotoxicity against human SN12C cells assessed as cell growth at 10^-4 M after 48 hrs by SRB assay; conditions: read-out: Activity
MDA-MB-468 [6] = assay: Cytotoxicity against human MDA-MB-468 cells assessed as cell growth at 10^-4 M after 48 hrs by SRB assay; conditions: MDA-MB-468, 48 h, read-out: Activity
OVCAR-8 [7] = assay: Cytotoxicity against human OVCAR8 cells assessed as cell growth at 10^-6 M after 48 hrs by SRB assay; conditions: OVCAR-8, 48 h, read-out: Activity
TK-10 = assay: Cytotoxicity against human TK10 cells assessed as cell growth at 10^-8 M after 48 hrs by SRB assay; conditions: TK-10, 48 h, read-out: Activity
HT-29 [8] = assay: Growth inhibition of human HT-29 cells after 48 hrs by SRB assay; conditions: HT-29, 48 h; outline: as §1
SR = assay: Cytotoxicity against human SR cells assessed as cell growth at 10^-4 M after 48 hrs by SRB assay; conditions: read-out: Activity
A498 [9] = assay: Cytotoxicity against human A498 cells assessed as cell growth at 10^-6 M after 48 hrs by SRB assay; conditions: A498, 48 h, read-out: Activity; outline: as §2
UACC-257 [10] = assay: Cytotoxicity against human UACC257 cells assessed as cell growth at 10^-6 M after 48 hrs by SRB assay; conditions: UACC-257, 48 h, read-out: Activity
UACC-62 = assay: Growth inhibition of human UACC62 cells after 48 hrs by SRB assay; conditions: UACC-62, 48 h; for CC50: read-out: LC50 (the source's name); outline: as §1
SF-539 = assay: Growth inhibition of human SF539 cells after 48 hrs by SRB assay; conditions: SF-539, 48 h; outline: as §1
UACC-257 [11] = assay: Growth inhibition of human UACC257 cells after 48 hrs by SRB assay; conditions: UACC-257, 48 h; for CC50: read-out: LC50 (the source's name); outline: as §1
PC-3 [12] = assay: Growth inhibition of human PC3 cells after 48 hrs by SRB assay; conditions: PC-3, 48 h; for CC50: read-out: LC50 (the source's name); outline: as §1
SNB-19 = assay: Cytotoxicity against human SNB19 cells assessed as cell growth at 10^-6 M after 48 hrs by SRB assay; conditions: SNB-19, 48 h, read-out: Activity
OVCAR-8 [13] = assay: Cytotoxicity against human OVCAR8 cells assessed as cell growth at 10^-7 M after 48 hrs by SRB assay; conditions: OVCAR-8, 48 h, read-out: Activity
A498 [14] = assay: Cytotoxicity against human A498 cells assessed as cell growth at 10^-7 M after 48 hrs by SRB assay; conditions: A498, 48 h, read-out: Activity; outline: as §2
786-0 = assay: Cytotoxicity against human 786-0 cells assessed as cell growth at 10^-6 M after 48 hrs by SRB assay; conditions: 786-0, 48 h, read-out: Activity; outline: as §2
ACHN = assay: Growth inhibition of human ACHN cells after 48 hrs by SRB assay; conditions: for CC50: read-out: LC50 (the source's name)
Outline: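 Same 48 h NCI-60 five-dose SRB protocol. Adherent lines were fixed with cold TCA at 10% final; suspension lines such as CCRF-CEM were fixed with 16% final TCA. Stain was 0.4% SRB in 1% acetic acid for 10 min, solubilized in 10 mM Tris base and read at 515 nm. GI50 came from log concentration–growth curves, solving [(Ti−Tz)/(C−Tz)]×100 = 50.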

[15] = Cytotoxicity against human Hs 578T cells assessed as cell growth at 10^-8 M after 48 hrs by SRB assay; conditions: read-out: Activity; outline: as §3
UO-31 = assay: Cytotoxicity against human UO31 cells assessed as cell growth at 10^-4 M after 48 hrs by SRB assay; conditions: UO-31, 48 h, read-out: Activity

SMILES: COc1ccc(-c2nn3cc(-c4ccc(O)cc4O)nc3s2)cc1
- growth at 100 µM (NCI-H322M): 11%
- GI50 (EKVX [1]): 1.95 µM
- LC50 (concentration killing 50% of cells) (EKVX [1]): > 100 µM
- TGI (EKVX [1]): 41.2 µM
- growth at 0.1 µM (PC-3 [2]): 91%
- growth at 1 µM (DU-145): 91%
- growth at 100 µM (EKVX [3]): -9%
- growth at 0.01 µM (MDA-MB-231): 99%
- GI50 (SF-295): 2.16 µM
- TGI (SF-295): 15.1 µM
- CC50 (SF-295): > 100 µM
- growth at 100 µM (HT-29 [4]): -20%
- growth at 10 µM (MDA-MB-468 [5]): 9%
- growth at 1 µM (HCT-116): 86%
- growth at 100 µM (SN12C): 2%
- growth at 100 µM (MDA-MB-468 [6]): -27%
- growth at 1 µM (OVCAR-8 [7]): 81%
- growth at 0.01 µM (TK-10): 92%
- GI50 (HT-29 [8]): 2.95 µM
- LC50 (concentration killing 50% of cells) (HT-29 [8]): > 100 µM
- TGI (HT-29 [8]): 20.2 µM
- growth at 100 µM (SR): -35%
- growth at 1 µM (A498 [9]): 34%
- growth at 1 µM (UACC-257 [10]): 83%
- GI50 (UACC-62): 3.47 µM
- TGI (UACC-62): 17.7 µM
- CC50 (UACC-62): 59.4 µM
- GI50 (SF-539): 1.83 µM
- TGI (SF-539): 3.47 µM
- GI50 (UACC-257 [11]): 4.98 µM
- TGI (UACC-257 [11]): 76.4 µM
- CC50 (UACC-257 [11]): > 100 µM
- GI50 (PC-3 [12]): 1.95 µM
- TGI (PC-3 [12]): > 100 µM
- CC50 (PC-3 [12]): > 100 µM
- growth at 1 µM (SNB-19): 85%
- growth at 0.1 µM (OVCAR-8 [13]): 98%
- growth at 0.1 µM (A498 [14]): 70%
- growth at 1 µM (786-0): 90%
- GI50 (ACHN): 3.52 µM
- TGI (ACHN): > 100 µM
- CC50 (ACHN): > 100 µM
- growth at 0.01 µM [15]: 95%
- growth at 100 µM (UO-31): -10%

SMILES: COc1ccc(-c2nn3cc(-c4cccc(N)c4)nc3s2)cc1
- growth at 100 µM (NCI-H322M): -3%
- GI50 (EKVX [1]): 1.01 µM
- LC50 (concentration killing 50% of cells) (EKVX [1]): > 100 µM
- TGI (EKVX [1]): 12.8 µM
- growth at 0.1 µM (PC-3 [2]): 81%
- growth at 1 µM (DU-145): 93%
- growth at 100 µM (EKVX [3]): -18%
- growth at 0.01 µM (MDA-MB-231): 85%
- GI50 (SF-295): 2.88 µM
- TGI (SF-295): 29.3 µM
- CC50 (SF-295): > 100 µM
- growth at 100 µM (HT-29 [4]): -48%
- growth at 10 µM (MDA-MB-468 [5]): -2%
- growth at 1 µM (HCT-116): 90%
- growth at 100 µM (SN12C): 4%
- growth at 100 µM (MDA-MB-468 [6]): -16%
- growth at 1 µM (OVCAR-8 [7]): 94%
- growth at 0.01 µM (TK-10): 125%
- GI50 (HT-29 [8]): 4.27 µM
- LC50 (concentration killing 50% of cells) (HT-29 [8]): > 100 µM
- TGI (HT-29 [8]): 23.2 µM
- growth at 100 µM (SR): 23%
- growth at 1 µM (A498 [9]): 53%
- growth at 1 µM (UACC-257 [10]): 107%
- GI50 (UACC-62): 2.92 µM
- TGI (UACC-62): 24.4 µM
- CC50 (UACC-62): > 100 µM
- GI50 (SF-539): 2.51 µM
- LC50 (SF-539): 48 µM
- TGI (SF-539): 7.83 µM
- GI50 (UACC-257 [11]): 17.3 µM
- TGI (UACC-257 [11]): > 100 µM
- CC50 (UACC-257 [11]): > 100 µM
- GI50 (PC-3 [12]): 1.2 µM
- TGI (PC-3 [12]): 20.8 µM
- CC50 (PC-3 [12]): > 100 µM
- growth at 1 µM (SNB-19): 81%
- growth at 0.1 µM (OVCAR-8 [13]): 107%
- growth at 0.1 µM (A498 [14]): 79%
- growth at 1 µM (786-0): 104%
- GI50 (ACHN): 4.5 µM
- TGI (ACHN): 21.8 µM
- CC50 (ACHN): 91.3 µM
- growth at 0.01 µM [15]: 90%
- growth at 100 µM (UO-31): -63%
